Experimental data gathered from unrelated publications.
Target: Leukocyte tyrosine kinase receptor (LTK, Homo sapiens, UniProt P29376)

Cc1noc([C@H]2C[C@@H](c3ccc(C(F)(F)F)cc3)CN(C(=O)N3CCS(=O)(=O)C3)C2)n1
remaining binding (cell-free assay; competition with immobilised ligand; 1 µM): 100%

Nc1ncnc2occ(-c3ccc(NC(=O)Nc4cc(C(F)(F)F)ccc4F)cc3)c12
remaining activity (enzyme activity; inhibitor; 20 µM): 1.6%

COc1cc(Cl)c(C(=O)N[C@@H](CN[C@H]2CC[C@@H](N)CC2)Cc2ccc(C#N)cc2)cc1-c1ccc(CN[C@H](C)c2ccc(C)cc2)o1
remaining activity (enzyme activity; inhibitor; 1 µM): 94%

Cc1sc(C(=O)NC2COC2)cc1-n1cc(NC(=O)Nc2c(F)cccc2Cl)cn1
remaining activity (enzyme activity; inhibitor; 10 µM): 114%

CCCS(=O)(=O)Nc1ccc(F)c(C(=O)c2c[nH]c3ncc(-c4ccc(Cl)cc4)cc23)c1F
inhibition (enzyme activity; inhibitor; 1 µM): < 10%

Cc1cc(NC(=O)c2cccc3cc(-c4cccc5[nH]nc(N)c45)ccc23)ccc1F
activity vs control (enzyme activity; inhibitor; 0.1 µM): 96%

Cc1ccc(C(=O)Nc2ccc(CN3CCN(C)CC3)c(C(F)(F)F)c2)cc1C#Cc1cnc2cccnn12
remaining signal (cell-free assay; 23.5 nM): 82%

COCCOc1nc(-c2ccc(Cl)nc2)nc2c1CN(C(=O)c1ncn3ccccc13)CC2
remaining binding (cell-free assay; competition with immobilised ligand; 0.1 µM): 100%

CC(C)(O)[C@H]1CC[C@H](Nc2ccc3ncc(-c4cccc(C(F)(F)F)c4)n3n2)CC1
remaining activity (enzyme activity; inhibitor; 1 µM): 70.5%

COc1cc2ncnc(Nc3ccc(Oc4ccccc4)c(C)c3C)c2cc1OC
inhibition (enzyme activity; inhibitor; 1 µM): -2%

Cc1cnc(NC2CCOCC2)nc1-n1cnc(C(=O)NC(CN)c2cc(F)cc(Cl)c2)c1 (stereo not shown)
remaining activity (enzyme activity; inhibitor; radiometric; 1 µM): 103%

Cc1ccc(C(=O)NCc2ccsc2)cc1C#Cc1cn(C(C)C)c2ncnc(N)c12
activity vs control (enzyme activity; inhibitor; 1 µM): 95%

O=C(Nc1cnn(-c2csc(C(=O)NC3COC3)c2)c1)Nc1c(F)cccc1Cl
remaining activity (enzyme activity; inhibitor; 5 µM): 92.2%

O=C(O)[C@H]1[C@H](Cn2nnc3ccccc3c2=O)CC[C@@H]1C(=O)c1ccc(OCCC2CCOCC2)cc1
remaining binding (cell-free assay; competition with immobilised ligand; 1 µM): 100%

COc1cc2nccc(Oc3ccc(NC(=O)c4c5n(n(-c6ccc(F)cc6)c4=O)CCCC5)cc3)c2cc1OC
inhibition (enzyme activity; inhibitor; 0.1 µM): -10%

COc1cc2ncnc(Nc3ccc(Oc4ccccc4)cc3C)c2cc1OC
inhibition (enzyme activity; inhibitor; 1 µM): -5%

O=C(Nc1cnc(Oc2ccc(F)cc2)nc1)N1CCc2ncccc2[C@@H]1c1ccc(F)cc1
remaining binding (cell-free assay; competition with immobilised ligand; 1 µM): 93%

Cc1ccc(NC(=O)c2ccc(C)c(C(F)(F)F)c2)cc1C#Cc1nn(C2CCC(O)CC2)c2ncnc(N)c12 (stereo not shown)
remaining signal (cell-free assay; 10 µM): 73%

CC/C(=N\NC(=O)NCc1cccc(O)c1)c1ccc(O)c(C)c1O
inhibition (enzyme activity; inhibitor; 0.1 µM): -1.4%
